How the values were obtained:
Format in all cases: physicochemical
[1] = Chemical stability in NH3-EtOH (9:1, v/v) at room temperature assessed as time taken for complete hydrolysis
How it was run: (§1)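 Nucleoside derivatives carrying 2-substituted benzoyl masking groups were kept in the basic solution. The time until hydrolysis was complete was recorded. Substrates showing no change over a 24 h observation window were scored as stable at 24 h.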

[2] = Chemical stability in NH3-EtOH (9:1, v/v) at 55 deg C assessed as time taken for complete hydrolysis; how it was run: as §1
[3] = Chemical stability in 2 M NaOH/EtOH solution at room temperature assessed as time taken for complete hydrolysis; how it was run: as §1
[4] = Chemical stability in 1.5 M NaOMe/MeOH solution at room temperature assessed as time taken for complete hydrolysis; how it was run: as §1
[5] = Chemical stability in 0.5 M NaOH/EtOH solution at room temperature assessed as time taken for complete hydrolysis; how it was run: as §1

| Stability [1] | Stability [2] | Stability [3] | Stability [4] | Stability [5] | Structure (SMILES) |
| --- | --- | --- | --- | --- | --- |
| 12 h | 4 h |  |  |  | Cc1cn([C@H]2C[C@H](O)[C@@H](COC(=O)C=C[Si](C)(C)C)O2)c(=O)[nH]c1=O |
|  | > 24 h | > 24 h | > 24 h |  | C[Si](C)(C)c1ccccc1C(=O)Nc1ccn([C@H]2C[C@H](O)[C@@H](CO)O2)c(=O)n1 |
| > 24 h | > 24 h | 4 h |  | 24 h | Cc1cn([C@H]2C[C@H](O)[C@@H](COC(=O)c3ccccc3[Si](C)(C)C)O2)c(=O)[nH]c1=O |
| 48 h | 8 h |  |  |  | C[Si](C)(C)c1ccccc1C(=O)O[C@@H]1[C@H](O)[C@@H](CO)O[C@H]1n1ccc(=O)[nH]c1=O |
| 24 h | 10 h | 0.25 h |  | 1 h | Cc1ccccc1C(=O)OC[C@H]1O[C@@H](n2cc(C)c(=O)[nH]c2=O)C[C@@H]1O |
| > 24 h | > 24 h | 4 h |  | 24 h | Cc1cn([C@H]2C[C@H](O)[C@@H](COC(=O)c3ccccc3C(C)(C)C)O2)c(=O)[nH]c1=O |

From ChEMBL document CHEMBL1154120, “Synthesis and properties of nucleoside derivatives acylated by chemically stable 2-(trimethylsilyl)benzoyl group” (Bioorg Med Chem, 2009)
